Tests used:
[1] = system: Liver microsome; assay: Half life in rat liver microsomes by LC-MS/MS analysis; assay type: ADME
How it was run: (§1)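 Compound at 1 μM with 1 mg/mL liver microsomes in 100 mM potassium phosphate pH 7.4 at 37 °C with shaking. Reaction started with 1 mM NADPH (final). Aliquots were taken at 0, 5, 10, 20, 40 and 60 min and quenched in acetonitrile. Parallel incubations without NADPH were run.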

[2] = biological target: T1, Collagenase 3 (Homo sapiens, UniProt P45452); assay: Non-competitive inhibition of full-length recombinant human MMP-13 assessed as fTHP-15 substrate hydrolysis
[3] = system: Liver; assay: Half life in mouse liver microsomes by LC-MS/MS analysis; assay type: ADME; how it was run: as §1
[4] = biological target: T1, Collagenase 3; assay: Inhibition of full-length recombinant human MMP-13 assessed as prevention of bovine type-2 collagen degradation at 10 uM after 18 hrs by cartilage explant assay
How it was run: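 Bovine articular cartilage pieces (~3 mm2) were made nonviable by three freeze–thaw cycles in LN2 and trypsin-digested for 4 h to remove aggrecan. They were then incubated with 100 nM MMP-13 ± compound for 18 h at 37 °C, 5% CO2, in triplicate at a single concentration. Released collagen fragments were measured by C1,2C ELISA and normalized to undigested and MMP-13-digested controls.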

[5] = biological target: T2, Caspase-5 (Homo sapiens) (UniProt P51878); assay: Inhibition of recombinant human caspase 5 using LEHDGP substrate at up to 5 uM after 3 hrs
T2 sequence (whole entry): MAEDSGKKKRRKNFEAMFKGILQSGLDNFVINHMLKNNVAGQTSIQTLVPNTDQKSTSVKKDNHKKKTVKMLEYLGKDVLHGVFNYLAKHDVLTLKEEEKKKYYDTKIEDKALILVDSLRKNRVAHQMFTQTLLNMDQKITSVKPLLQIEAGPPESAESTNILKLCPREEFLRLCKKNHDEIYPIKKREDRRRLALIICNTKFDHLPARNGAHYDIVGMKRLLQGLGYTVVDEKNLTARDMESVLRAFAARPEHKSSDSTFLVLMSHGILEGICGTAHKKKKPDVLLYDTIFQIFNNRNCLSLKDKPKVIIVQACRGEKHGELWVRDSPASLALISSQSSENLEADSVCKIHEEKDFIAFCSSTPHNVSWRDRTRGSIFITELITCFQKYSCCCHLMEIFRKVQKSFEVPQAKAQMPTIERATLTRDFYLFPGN
How it was run: (§2)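 Outsourced microfluidic protease panel. Compound was preincubated with each protease for 30 min at 25 °C, then peptide substrate was added for 3 h at 25 °C and quenched with SDS/EDTA/iodoacetate. Substrate-to-product conversion was measured on LabChip. Compounds were tested singly in a 12-point 3-fold dilution series, top 20 μM (5 μM for two reference compounds).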

[6] = biological target: Procathepsin L (Homo sapiens) (UniProt P07711); assay: Inhibition of recombinant human cathepsin L using GGALRAG substrate at up to 5 uM after 3 hrs
Chain of Procathepsin L (Homo sapiens) (P07711 114-333 limits assumed): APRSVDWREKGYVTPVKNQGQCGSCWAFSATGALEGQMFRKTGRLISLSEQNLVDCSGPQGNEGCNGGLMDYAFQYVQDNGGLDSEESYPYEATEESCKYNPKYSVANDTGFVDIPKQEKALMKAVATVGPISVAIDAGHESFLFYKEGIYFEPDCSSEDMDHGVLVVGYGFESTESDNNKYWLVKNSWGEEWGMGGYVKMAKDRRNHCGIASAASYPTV
How it was run: (§3)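 In this microfluidic protease panel, enzyme and compound were preincubated 30 min at 25 °C. The peptide substrate was added and the reaction was incubated 3 h at 25 °C, then quenched (SDS, EDTA, iodoacetate). Activity was read as % substrate converted to product. Dose–response was singlicate, 12-point 3-fold dilutions spanning 5 μM to 0.028 nM. IC50 was the concentration leaving 50% activity relative to no-compound control.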

[7] = biological target: T3, Cathepsin K (Homo sapiens) (UniProt P43235); assay: Inhibition of recombinant human cathepsin K using HHQKLVFFAE substrate at up to 5 uM after 3 hrs; how it was run: as §2
T3 sequence (whole entry): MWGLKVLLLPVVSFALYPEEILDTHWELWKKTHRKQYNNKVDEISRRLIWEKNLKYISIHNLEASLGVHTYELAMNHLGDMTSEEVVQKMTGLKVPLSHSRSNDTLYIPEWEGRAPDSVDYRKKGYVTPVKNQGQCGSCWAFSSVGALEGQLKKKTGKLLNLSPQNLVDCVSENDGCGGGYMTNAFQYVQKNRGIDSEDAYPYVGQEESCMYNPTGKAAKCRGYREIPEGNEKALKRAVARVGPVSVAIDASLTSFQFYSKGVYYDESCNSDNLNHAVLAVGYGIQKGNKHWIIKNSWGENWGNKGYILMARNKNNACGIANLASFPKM

[8] = biological target: T4, Caspase-7 (Homo sapiens) (UniProt P55210); assay: Inhibition of recombinant human caspase 7 using DEVDAA substrate at up to 5 uM after 3 hrs; how it was run: as §2
T4 sequence (whole entry): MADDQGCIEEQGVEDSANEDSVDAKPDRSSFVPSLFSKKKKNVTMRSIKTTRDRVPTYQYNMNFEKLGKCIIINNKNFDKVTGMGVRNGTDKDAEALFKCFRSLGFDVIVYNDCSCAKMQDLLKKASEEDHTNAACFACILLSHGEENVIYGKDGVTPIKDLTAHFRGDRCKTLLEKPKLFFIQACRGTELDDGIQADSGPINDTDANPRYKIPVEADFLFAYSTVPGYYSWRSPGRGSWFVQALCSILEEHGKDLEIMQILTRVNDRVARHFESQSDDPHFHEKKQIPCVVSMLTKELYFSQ

[9] = biological target: Cathepsin S (Homo sapiens) (UniProt P25774); assay: Inhibition of recombinant human cathepsin S using RTLTAK substrate at up to 5 uM after 3 hrs; how it was run: as §3
Chain of Cathepsin S (Homo sapiens) (P25774 115-331 limits assumed): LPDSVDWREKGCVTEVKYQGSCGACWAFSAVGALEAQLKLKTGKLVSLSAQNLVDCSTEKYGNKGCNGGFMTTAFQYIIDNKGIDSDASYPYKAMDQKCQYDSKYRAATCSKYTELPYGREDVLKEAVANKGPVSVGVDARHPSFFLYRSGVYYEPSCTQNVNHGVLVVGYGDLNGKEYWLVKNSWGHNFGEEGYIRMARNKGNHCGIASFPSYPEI

[10] = biological target: Cathepsin D (Homo sapiens) (UniProt P07339); assay: Inhibition of recombinant human cathepsin D using EVNLDAEFRK substrate at up to 5 uM after 3 hrs; how it was run: as §2
Chain of Cathepsin D (Homo sapiens) (P07339 65-162 limits assumed): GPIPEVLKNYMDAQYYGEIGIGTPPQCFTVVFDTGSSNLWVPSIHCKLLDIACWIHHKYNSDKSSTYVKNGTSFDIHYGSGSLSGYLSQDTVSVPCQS
Chain of Cathepsin D (Homo sapiens) (P07339 169-412 limits assumed): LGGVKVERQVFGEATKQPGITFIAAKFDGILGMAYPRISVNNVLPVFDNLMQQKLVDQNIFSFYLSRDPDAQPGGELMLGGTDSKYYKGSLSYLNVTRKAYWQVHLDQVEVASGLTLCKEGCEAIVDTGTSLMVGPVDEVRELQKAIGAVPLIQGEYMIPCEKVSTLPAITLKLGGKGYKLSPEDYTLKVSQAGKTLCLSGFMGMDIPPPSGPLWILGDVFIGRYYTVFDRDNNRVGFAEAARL

[11] = biological target: Urokinase-type plasminogen activator (Homo sapiens) (UniProt P00749); assay: Inhibition of recombinant human uPA using GRTSSVEP substrate at up to 5 uM after 3 hrs; how it was run: as §3
[12] = biological target: T5, Caspase-1 (Homo sapiens) (UniProt P29466); assay: Inhibition of recombinant human caspase 1 using WEHDGPKR substrate at up to 5 uM after 3 hrs; how it was run: as §2
T5 sequence (whole entry): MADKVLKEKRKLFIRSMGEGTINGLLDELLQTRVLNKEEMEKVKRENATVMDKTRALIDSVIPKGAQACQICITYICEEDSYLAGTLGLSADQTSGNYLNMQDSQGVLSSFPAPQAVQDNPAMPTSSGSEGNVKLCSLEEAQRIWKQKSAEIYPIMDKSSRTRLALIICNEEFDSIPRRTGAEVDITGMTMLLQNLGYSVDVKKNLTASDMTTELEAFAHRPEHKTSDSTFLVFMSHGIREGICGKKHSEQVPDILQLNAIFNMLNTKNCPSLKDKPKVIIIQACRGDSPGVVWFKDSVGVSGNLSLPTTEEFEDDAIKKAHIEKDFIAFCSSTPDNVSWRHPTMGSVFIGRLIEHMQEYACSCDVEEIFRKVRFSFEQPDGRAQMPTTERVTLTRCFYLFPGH

Row | Compound | t1/2 [1] | IC50 [2] | t1/2 [3] | inhibition [4] | inhibition [5] | inhibition [6] | inhibition [7] | inhibition [8] | inhibition [9] | inhibition [10] | inhibition [11] | inhibition [12]
1 | Oc1nc(SCc2ccc(Cl)cc2)nc2c1CCC2 | 6.8 min | 3.4 µM | 1.3 min |  |  |  |  |  |  |  |  | 
2 | Cc1ccc(CSc2nc(O)c3c(n2)CCC3)cc1 |  |  |  | 59% |  |  |  |  |  |  |  | 
3 | Cc1cc(CNC(=O)c2cc(C(=O)NCc3ccc(F)c(C)c3)ncn2)ccc1F |  |  |  |  | < 10% | < 10% | < 10% | < 10% | < 10% | < 10% | < 10% | < 10%
4 | COC(=O)c1ccc(CSc2nc3c(c(=O)[nH]2)CCC3)cc1 | 1.8 min | 2.8 µM | 2 min | 38% |  |  |  |  |  |  |  | 
5 | Cn1c(=O)n(Cc2ccc(C(=O)O)cc2)c(=O)c2cc(C#CCc3ccccc3)ccc21 |  |  |  |  | < 10% | < 10% | > 10% | < 10% | < 10% | < 10% | < 10% | < 10%

Source: ChEMBL document CHEMBL3352788, “Characterization of selective exosite-binding inhibitors of matrix metalloproteinase 13 that prevent articular cartilage degradation in vitro” (J Med Chem, 2014)
